Results reported in ChEMBL document CHEMBL1123337, “Synthesis and antiinflammatory/analgesic activities of 11H-dibenzo[b, e,][1,4]dioxepinacetic acids” (J Med Chem, 1986).

Key:
Assay type in all cases: functional
Rattus norvegicus [1] = experiment: Antiinflammatory activity was evaluated by the inhibition of rat carrageenan foot edema (CFE) assay at the dose of 1 mg/kg
Procedure, shortened: (§1)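 Rats, six per dose. Oral dosing 1 h before carrageenan injection, as a suspension in 0.25% (w/v) agar in water, 3.0 mL per animal. Hindpaw volume read by mercury displacement just after injection and 3 h later. Percent inhibition of mean swelling relative to vehicle controls; unpaired Student's t test.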

Rattus norvegicus [2] = experiment: Antiinflammatory activity was evaluated by the inhibition of rat carrageenan foot edema (CFE) assay at the dose of 10 mg/kg; procedure, shortened: as §1
Rattus norvegicus [3] = experiment: Antiinflammatory activity was evaluated by the inhibition of rat carrageenan foot edema (CFE) assay at the dose of 3 mg/kg; procedure, shortened: as §1
Mus musculus [4] = experiment: Analgesic activity determined by its ability to inhibit phenylbenzoquinone (PBQ, ip) induced abdominal writhing at dose of 30 mg/kg; conditions: Abdomen
Procedure, shortened: (§2)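 Male CD mice, 18–22 g, groups of 10, fasted overnight. Dosed orally in 1% methylcellulose 60 min before ip phenylbenzoquinone (2 mg/kg, 0.02% aqueous). Writhes (abdominal contractions, lordosis, hindlimb extension) counted over 10 min, starting 5 min after PBQ. Group means and standard errors taken; percent inhibition calculated against vehicle controls.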

Rattus norvegicus [5] = experiment: Compound was evaluated for the effective dose required for the inhibition of rat carrageenan foot edema (CFE) assay
Mus musculus [6] = experiment: Analgesic activity determined by its ability to inhibit phenylbenzoquinone (PBQ, ip) induced abdominal writhing at dose of 10 mg/kg; conditions: Abdomen; procedure, shortened: as §2
Rattus norvegicus [7] = experiment: Gastric haemorrhage at the dose of 10 mg/kg expressed as the number of rats with lesions per 6 number of rats (lesions per animal=4.2)
Procedure, shortened: (§3)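 Male Sprague-Dawley rats, 120–200 g, six per group, weight-sorted and fasted overnight. Given orally as a suspension in 0.5% methocal. Killed by CO2 4 h later. Stomachs everted and washed, and mucosal lesions counted visually under 3× magnification. Scored as rats with lesions per total, with lesions per animal.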

Rattus norvegicus [8] = experiment: Gastric haemorrhage at the dose of 30 mg/kg expressed as the number of rats with lesions per 6 number of rats; procedure, shortened: as §3
Mus musculus [9] = experiment: Analgesic activity determined by its ability to inhibit phenylbenzoquinone (PBQ, ip) induced abdominal writhing at dose of 3 mg/kg; conditions: Abdomen; procedure, shortened: as §2
Rattus norvegicus [10] = experiment: Gastric haemorrhage at the dose of 10 mg/kg expressed as the number of rats with lesions per 6 number of rats; procedure, shortened: as §3
Rattus norvegicus [11] = experiment: Gastric haemorrhage at the dose of 30 mg/kg expressed as the number of rats with lesions per 6 number of rats (lesions per animal=1.7); procedure, shortened: as §3

Compound | inhibition in vivo at 1 mg/kg (Rattus norvegicus [1]) | inhibition in vivo at 10 mg/kg (Rattus norvegicus [2]) | inhibition in vivo at 3 mg/kg (Rattus norvegicus [3]) | inhibition in vivo at 30 mg/kg (Mus musculus [4]) | also measured
COc1ccc2c(c1)c(CC(=O)O)c(C)n2C(=O)c1ccc(Cl)cc1 [INDOMETHACIN] | 33% | 67% | 56% | – | –
Cc1cc(CC(=O)O)n(C)c1C(=O)c1ccc(Cl)cc1 [ZOMEPIRAC] | 61% | – | 82% | 91% | –
O=C(O)Cc1ccc2c(c1)OCc1ccccc1C2=O [OXEPINAC] | – | – | – | – | ED50 (Rattus norvegicus [5]): 3.7 mg/kg
O=C(O)Cc1ccc2c(c1)Oc1cc(Cl)ccc1CO2 | 11% | 5% | 19% | 26% | –
O=C(O)Cc1ccc2c(c1)Oc1ccc(Cl)cc1CO2 | 21% | 28% | 23% | 82% | –
O=C(O)Cc1ccc2c(c1)COc1ccccc1O2 | 12% | 16% | 9% | 37% | –
O=C(O)Cc1ccc2c(c1)Oc1ccccc1CO2 | 24% | 40% | 10% | 26% | –
CC(C(=O)O)c1ccc2c(c1)Oc1ccccc1CO2 (stereo not drawn) | 21% | 42% | 27% | 91% | inhibition in vivo at 10 mg/kg (Mus musculus [6]): 70%; No. of rats with lesions (Rattus norvegicus [7]): 5; No. of rats with lesions (Rattus norvegicus [8]): 6; inhibition in vivo at 3 mg/kg (Mus musculus [9]): 38%
CC(=O)Nc1ccc2c(c1)COc1ccc(CC(=O)O)cc1O2 | 35% | 23% | 16% | -55% | –
CCC(=O)OC(C)OC(=O)C(C)c1ccc2c(c1)Oc1ccccc1CO2 (stereo not drawn) | 6% | 12% | 15% | – | –
CC(C(=O)O)c1ccc2c(c1)OCc1ccccc1O2 (stereo not drawn) | 43% | 43% | 45% | 70% | –
CC(CO)c1ccc2c(c1)Oc1ccccc1CO2 (stereo not drawn) | 9% | 45% | 19% | – | –
CC(=O)NCCOC(=O)C(C)c1ccc2c(c1)Oc1ccccc1CO2 (stereo not drawn) | 7% | 28% | 15% | – | –
O=C(O)Cc1ccc2c(c1)Oc1ccccc1OC2 | – | 5% | 6% | – | –
COC(=O)C(C)c1ccc2c(c1)Oc1ccccc1CO2 (stereo not drawn) | 23% | 56% | 32% | – | No. of rats with lesions (Rattus norvegicus [10]): 0; No. of rats with lesions (Rattus norvegicus [11]): 5
O=C(O)Cc1ccc2c(c1)OCc1ccccc1O2 | 28% | 49% | 53% | – | –
